Reference: ChEMBL document CHEMBL1124770, “Synthesis and pharmacological evaluation of amino, azido, and nitrogen mustard analogues of 10-substituted cannabidiol and 11- or 12-substituted delta 8-tetrahydrocannabinol” (1990)

Assays:
Format in all cases: functional
Mus musculus [1] = experiment: Tail-flick latency was determined at a concentration of 150 ug/Kg administered intraventricularly
Summary of the method: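 Mice, injected intraventricularly in 5 μL of ethanol/emulphor/saline (1:1:18) vehicle. Doses given as μg amounts. Antinociception read as tail-flick latency (s), alongside vehicle control. Values reported as mean ± SEM. ANOVA with Dunnett's t test versus control, significance at p < 0.05 (two-tailed).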

Mus musculus [2] = experiment: Evaluated for reduction in spontaneous locomotor activity in mice, at a dose of 0 ug/Kg administered intraventricularly
Summary of the method: (§1)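 Mice given intraventricular injection of 5 μL in ethanol/emulphor/saline (1:1:18). Spontaneous locomotor activity recorded as counts/10 min by previously reported methods, alongside vehicle and Δ9-THC controls. Mean ± SEM; ANOVA with Dunnett's t test, p < 0.05 two-tailed.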

Mus musculus [3] = experiment: Evaluated for hypothermic activity in mice at a dose of 0 ug/Kg administered intraventricularly
Summary of the method: (§2)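 Intraventricular injection in mice, 5 μL volume, in ethanol/emulphor/saline (1:1:18) vehicle. Change in body temperature (°C) recorded by previously reported methods, with vehicle and Δ9-THC controls. Mean ± SEM; ANOVA with Dunnett's t test versus control, p < 0.05 two-tailed.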

Mus musculus [4] = experiment: Evaluated for hypothermic activity in mice at a dose of 150 ug/Kg administered intraventricularly; summary of the method: as §2
Mus musculus [5] = experiment: Evaluated for reduction in spontaneous locomotor activity in mice at a dose of 150 ug/Kg administered intraventricularly; summary of the method: as §1
Mus musculus [6] = experiment: Evaluated for catalepsy activity in mice and percentage immobility was determined at a concentration of 50 mg/Kg.
Summary of the method: (§3)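 Mice, single tail-vein injection (0.1 mL/10 g) in ethanol/emulphor/saline (1:1:18). Catalepsy scored by ring test as % immobility, per previously reported methods. Vehicle and Δ9-THC positive-control groups run in each daily experiment. Mean ± SEM; ANOVA with Dunnett's t test versus control, p < 0.05 two-tailed.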

Mus musculus [7] = experiment: Evaluated for catalepsy activity in mice and percentage immobility was determined at a concentration of 0 mg/Kg.; summary of the method: as §3
Mus musculus [8] = experiment: Evaluated for hypothermic activity in mice at a dose of 50 mg/Kg.
Summary of the method: (§4)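 Mice dosed by tail-vein injection (0.1 mL/10 g) in ethanol/emulphor/saline (1:1:18). Body temperature change (°C) measured by previously reported methods. Vehicle and Δ9-THC positive controls run each day. Mean ± SEM; ANOVA with Dunnett's t test versus control, p < 0.05 two-tailed.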

Mus musculus [9] = experiment: Tail-flick latency was determined at a concentration of 50 mg/Kg.
Summary of the method: (§5)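 Mice, drug suspended in ethanol/emulphor/saline (1:1:18) and given by tail-vein injection (0.1 mL/10 g). Antinociception measured as tail-flick latency (s). Vehicle and Δ9-THC positive controls run in each daily experiment. Data given as mean ± SEM. ANOVA with Dunnett's t test against control, p < 0.05 (two-tailed).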

Mus musculus [10] = experiment: Evaluated for reduction in spontaneous locomotor activity in mice, at a dose of 0 mg/Kg
Summary of the method: (§6)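 Tail-vein injection in mice (0.1 mL/10 g; ethanol/emulphor/saline 1:1:18). Spontaneous locomotor activity counted as counts/10 min, per previously reported methods. Daily vehicle and Δ9-THC positive controls. Mean ± SEM; ANOVA with Dunnett's t test, p < 0.05 two-tailed.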

Mus musculus [11] = experiment: Tail-flick latency was determined at a concentration of 0 mg/Kg.
Summary of the method: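 Antinociception in mice by tail-flick latency (s), per previously reported methods, after tail-vein injection (0.1 mL/10 g) in ethanol/emulphor/saline (1:1:18). Vehicle and Δ9-THC controls run daily. Mean ± SEM; ANOVA with Dunnett's t test, p < 0.05 two-tailed.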

Mus musculus [12] = experiment: Tail-flick latency was determined at a concentration of 0 ug/Kg administered intraventricularly
Summary of the method: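 Tail-flick latency (s) in mice after intraventricular injection (5 μL) of ethanol/emulphor/saline (1:1:18) vehicle, measured by previously reported methods. Mean ± SEM; ANOVA with Dunnett's t test, p < 0.05 two-tailed.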

Mus musculus [13] = experiment: Evaluated for reduction in spontaneous locomotor activity in mice at a dose of 50 mg/Kg; summary of the method: as §6
Mus musculus [14] = experiment: Evaluated for hypothermic activity in mice at a dose of 0 mg/Kg.; summary of the method: as §4
Mus musculus [15] = experiment: Evaluated for reduction in spontaneous locomotor activity in mice at a dose of 100 mg/Kg; summary of the method: as §6
Mus musculus [16] = experiment: Evaluated for hypothermic activity in mice at a dose of 100 mg/Kg.; summary of the method: as §4
Mus musculus [17] = experiment: Tail-flick latency was determined at a concentration of 100 mg/Kg.; summary of the method: as §5
Mus musculus [18] = experiment: Evaluated for catalepsy activity in mice and percentage immobility was determined at a concentration of 100 mg/Kg.; summary of the method: as §3
Mus musculus [19] = experiment: Evaluated for reduction in spontaneous locomotor activity in mice at a dose of 10 mg/Kg; summary of the method: as §6
Mus musculus [20] = experiment: Evaluated for hypothermic activity in mice at a dose of 10 mg/Kg.; summary of the method: as §4
Mus musculus [21] = experiment: Tail-flick latency was determined at a concentration of 10 mg/Kg.; summary of the method: as §5
Mus musculus [22] = experiment: Tail-flick latency was determined at a concentration of 3 mg/Kg.; summary of the method: as §5
Mus musculus [23] = experiment: Evaluated for catalepsy activity in mice and percentage immobility was determined at a concentration of 3 mg/kg.; summary of the method: as §3
Mus musculus [24] = experiment: Tail-flick latency was determined at a concentration of 5 mg/Kg.; summary of the method: as §5
Mus musculus [25] = experiment: Evaluated for catalepsy activity in mice and percentage immobility was determined at a concentration of 5 mg/Kg.; summary of the method: as §3
Mus musculus [26] = experiment: Evaluated for hypothermic activity in mice at a dose of 3 mg/Kg.; summary of the method: as §4
Mus musculus [27] = experiment: Evaluated for reduction in spontaneous locomotor activity in mice at a dose of 3 mg/Kg; summary of the method: as §6
Mus musculus [28] = experiment: Evaluated for hypothermic activity in mice at a dose of 5 mg/Kg.; summary of the method: as §4
Mus musculus [29] = experiment: Evaluated for reduction in spontaneous locomotor activity in mice at a dose of 5 mg/Kg; summary of the method: as §6
Mus musculus [30] = experiment: Evaluated for catalepsy activity in mice and percentage immobility was determined at a concentration of 5 mg/kg.; summary of the method: as §3
Mus musculus [31] = experiment: Tail-flick latency was determined at a concentration of 6 mg/kg.; summary of the method: as §5
Mus musculus [32] = experiment: Evaluated for hypothermic activity in mice at a dose of 3 mg/kg.; summary of the method: as §4
Mus musculus [33] = experiment: Evaluated for hypothermic activity in mice at a dose of 6 mg/kg.; summary of the method: as §4
Mus musculus [34] = experiment: Evaluated for reduction in spontaneous locomotor activity in mice at a dose of 6 mg/Kg; summary of the method: as §6
Mus musculus [35] = experiment: Evaluated for catalepsy activity in mice and percentage immobility was determined at a concentration of 3 mg/Kg.; summary of the method: as §3

| SMILES | Immobility (Mus musculus [7]) [%] | Spont activity (Mus musculus [10]) [Counts 10min-1] | Tail flick latency (Mus musculus [11]) [s] | Temperature (Mus musculus [14]) [°C] | Tail flick latency (Mus musculus [22]) [s] | Tail flick latency (Mus musculus [24]) [s] | Spont activity (Mus musculus [27]) [Counts 10min-1] | Temperature (Mus musculus [28]) [°C] | Spont activity (Mus musculus [29]) [Counts 10min-1] | other results |
| --- | --- | --- | --- | --- | --- | --- | --- | --- | --- | --- |
| CCCCCc1cc(O)c2c(c1)OC(C)(C)[C@@H]1CC=C(CN(CCCl)CCCl)CC21 (stereo not given in full) | 4 | 56 | 0.7 | -0.8 | – | – | – | – | – | Tail flick latency (Mus musculus [1]): 0 s; Spont activity (Mus musculus [2]): 87 Counts 10min-1; Temperature (Mus musculus [3]): -1.5 °C; Temperature (Mus musculus [4]): -1.7 °C; Spont activity (Mus musculus [5]): 70 Counts 10min-1; Immobility (Mus musculus [6]): <24%; Temperature (Mus musculus [8]): <-3.8 °C; Tail flick latency (Mus musculus [9]): -0.6 s; Tail flick latency (Mus musculus [12]): 0.2 s; Spont activity (Mus musculus [13]): <27 Counts 10min-1 |
| C=C(C)[C@@H]1CCC(C)=CC1c1c(O)cc(O)cc1CCCCC (stereo not given in full) | 4 | 45 | 0.2 | -1.4 | – | – | – | – | – | Spont activity (Mus musculus [15]): 57 Counts 10min-1; Temperature (Mus musculus [16]): -3.5 °C; Tail flick latency (Mus musculus [17]): 0.8 s; Immobility (Mus musculus [18]): <30% |
| CCCCCc1cc(O)c2c(c1)OC(C)(C)[C@@H]1CC=C(CNCC)CC21.Cl (stereo not given in full) | – | 49 | 0.5 | -1.8 | – | – | – | – | – | Spont activity (Mus musculus [19]): 54 Counts 10min-1; Temperature (Mus musculus [20]): <-3.8 °C; Tail flick latency (Mus musculus [21]): <2.6 s |
| CCCCCc1cc(O)c2c(c1)OC(C)(CNCC)[C@@H]1CC=C(C)CC21 (stereo not given in full) | 13 | 52 | 1 | -0.9 | <2.8 | 2.2 | 35 | -0.7 | 35 | Immobility (Mus musculus [23]): 20%; Immobility (Mus musculus [25]): 16%; Temperature (Mus musculus [26]): -1.5 °C |
| CCCCCc1cc(O)c2c(c1)OC(C)(CN)[C@@H]1CC=C(C)CC21 (stereo not given in full) | 13 | 68 | 0.6 | -0.8 | 1.1 | <1.9 | <43 | -0.7 | <42 | Immobility (Mus musculus [30]): 15%; Tail flick latency (Mus musculus [31]): 1.1 s; Temperature (Mus musculus [32]): -1.1 °C; Temperature (Mus musculus [33]): <-3 °C; Spont activity (Mus musculus [34]): <25 Counts 10min-1; Immobility (Mus musculus [35]): 24% |
